Our source for the MIC and MFC values is ChEMBL document CHEMBL1138570, “2-Acylhydrazino-5-arylpyrrole derivatives: synthesis and antifungal activity evaluation” (Eur J Med Chem, 2009).

Holding throughout (format): functional
Assay [1] deals with Nakaseomyces glabratus. The assay can be described thus: Antimicrobial activity against Candida glabrata by broth microdilution method. The method, boiled down:
(§1)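 MIC by NCCLS broth microdilution. Medium was RPMI 1640 with L-glutamine, buffered with 0.165 M MOPS at pH 7.0. Twofold drug dilutions ran 0.008–200 mg/L. Inoculum was set spectrophotometrically to 10⁶ CFU/mL, then diluted in medium to 2 ×10⁴ cells/mL. Plates were incubated overnight at 35 °C in humid air, agitated, and read visually and at 450 nm.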
In general terms: Dilution methods test growth across graded concentrations, often in twofold steps.

In assay [2] the test system is Candida albicans. The assay can be described thus: Antimicrobial activity against Candida albicans ATCC 10231 after 72 hrs by broth microdilution method. The conditions noted are these: ATCC 10231, 72 h. Put shortly: (§2)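 MFC: after MIC reading, a sample from each well was plated on Sabouraud dextrose agar and incubated 72 h at 35 °C. MFC was taken as the minimum concentration killing >99% of the original inoculum. The MIC step was NCCLS broth microdilution in MOPS-buffered RPMI 1640 (pH 7.0), with 2 ×10⁴ cells/mL, overnight at 35 °C.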

Assay [3] concerns Candida albicans. The assay can be described thus: Antimicrobial activity against Candida albicans ATCC 10231 by broth microdilution method. Put shortly: as §1
The test system of assay [4] is Pichia kudriavzevii. The assay can be described thus: Antimicrobial activity against Candida krusei after 72 hrs by broth microdilution method. Put shortly:
as §2

For assay [5], the system named is Nakaseomyces glabratus. The assay can be described thus: Antimicrobial activity against Candida glabrata after 72 hrs by broth microdilution method. Put shortly: as §2
In assay [6] the test system is Candida parapsilosis. The assay can be described thus: Antimicrobial activity against Candida parapsilosis by broth microdilution method. As to conditions: Lodderomyces parapsilosis. The method, boiled down: as §1
For assay [7], the system named is Candida parapsilosis. The assay can be described thus: Antimicrobial activity against Candida parapsilosis after 72 hrs by broth microdilution method. The conditions noted are these: Lodderomyces parapsilosis. The method, boiled down:
as §2

Assay [8] concerns Pichia kudriavzevii. The assay can be described thus: Antimicrobial activity against Candida krusei by broth microdilution method. Put shortly:
as §1

In brackets after ≈: the same amount, converted by molar mass.

In the case of `CCOC(=O)NNc1[nH]c(-c2ccc(C)cc2)cc1C(=O)OCC`, the minimum inhibitory concentration (MIC) in assay [1] worked out at 3.12 µg/mL (≈ 9.42 µM); in assay [3], 6.25 µg/mL (≈ 18.9 µM); in assay [6], 100 µg/mL (≈ 302 µM); in assay [8] it was 100 µg/mL (≈ 302 µM). Also, the MFC in assay [2] was 6.25 µg/mL (≈ 18.9 µM); in assay [4] it was over 100 µg/mL; in assay [5] it was 25 µg/mL (≈ 75.4 µM); in assay [7], over 100 µg/mL.

As for `CCOC(=O)NNc1[nH]c(-c2ccc(OC)cc2)cc1C(=O)OCC`, the MIC is 6.25 µg/mL (≈ 18 µM) in assay [1], 3.12 µg/mL (≈ 8.98 µM) in assay [3], 6.25 µg/mL (≈ 18 µM) in assay [6] and 12.5 µg/mL (≈ 36 µM) in assay [8]. For the same compound, the minimum fungicidal concentration (MFC) worked out at 3.12 µg/mL (≈ 8.98 µM) in assay [2], 100 µg/mL (≈ 288 µM) in assay [4], 25 µg/mL (≈ 72 µM) in assay [5] and 25 µg/mL (≈ 72 µM) in assay [7].

With `CCOC(=O)c1cc(-c2ccc(C)cc2)[nH]c1NNC(=O)C(C)C`, the MIC in assay [1] is over 100 µg/mL; in assay [3] it was 6.25 µg/mL (≈ 19 µM); in assay [6], 25 µg/mL (≈ 75.9 µM); in assay [8], 25 µg/mL (≈ 75.9 µM). Besides, the MFC in assay [2] was 12.5 µg/mL (≈ 37.9 µM); in assay [4], 100 µg/mL (≈ 304 µM); in assay [5], over 100 µg/mL; in assay [7], over 100 µg/mL.

For `CCOC(=O)c1cc(-c2ccc(OC)cc2)[nH]c1NNC(=O)C(C)C`, the MIC in assay [1] was over 100 µg/mL; in assay [3], 6.25 µg/mL (≈ 18.1 µM); in assay [6] it was 6.25 µg/mL (≈ 18.1 µM); in assay [8], 12.5 µg/mL (≈ 36.2 µM). For the same compound, the MFC was 12.5 µg/mL (≈ 36.2 µM) in assay [2], over 100 µg/mL in assay [4], over 100 µg/mL in assay [5] and over 100 µg/mL in assay [7].

In the case of `CCOC(=O)c1cc(-c2ccccc2)[nH]c1NNC(=O)C(C)C`, the MIC is 6.25 µg/mL (≈ 19.8 µM) in assay [1], over 100 µg/mL in assay [3], 25 µg/mL (≈ 79.3 µM) in assay [6] and over 100 µg/mL in assay [8]. Further, the MFC was over 100 µg/mL in assay [2], over 100 µg/mL in assay [4], 12.5 µg/mL (≈ 39.6 µM) in assay [5] and 100 µg/mL (≈ 317 µM) in assay [7].

Turning to `COc1ccc(-c2cc(C#N)c(NNC(=O)C(C)C)[nH]2)cc1`, the minimal inhibitory concentration (MIC) in assay [1] stood at 50 µg/mL (≈ 168 µM); in assay [3] it was 3.12 µg/mL (≈ 10.5 µM); in assay [6] it was 25 µg/mL (≈ 83.8 µM); in assay [8], 50 µg/mL (≈ 168 µM). In addition, the MFC is 3.12 µg/mL (≈ 10.5 µM) in assay [2], over 100 µg/mL in assay [4], over 100 µg/mL in assay [5] and over 100 µg/mL in assay [7].

For the compound `CCC(=O)NNc1[nH]c(-c2ccccc2)cc1C#N`, the MIC in assay [1] is 3.12 µg/mL (≈ 12.3 µM); in assay [3] it was 3.12 µg/mL (≈ 12.3 µM); in assay [6], 3.12 µg/mL (≈ 12.3 µM); in assay [8] it was 1.56 µg/mL (≈ 6.13 µM). Also, the minimal fungicidal concentration (MFC) in assay [2] worked out at 6.25 µg/mL (≈ 24.6 µM); in assay [4], 12.5 µg/mL (≈ 49.2 µM); in assay [5], 12.5 µg/mL (≈ 49.2 µM); in assay [7], 12.5 µg/mL (≈ 49.2 µM).

In the case of `CCCC(=O)NNc1[nH]c(-c2ccccc2)cc1C(=O)OCC`, the minimal inhibitory concentration (MIC) in assay [1] is over 100 µg/mL; in assay [3] it was 12.5 µg/mL (≈ 39.6 µM); in assay [6], 100 µg/mL (≈ 317 µM); in assay [8] it was over 100 µg/mL. Moreover, the minimal fungicidal concentration (MFC) in assay [2] is 12.5 µg/mL (≈ 39.6 µM); in assay [4], over 100 µg/mL; in assay [5] it was over 100 µg/mL; in assay [7], over 100 µg/mL.

Regarding `CCOC(=O)c1cc(-c2ccc(Cl)cc2)[nH]c1NNC(C)=O`, the MIC in assay [1] was over 100 µg/mL; in assay [3], over 100 µg/mL; in assay [6] it was 12.5 µg/mL (≈ 38.8 µM); in assay [8], 25 µg/mL (≈ 77.7 µM). Also, the MFC was over 100 µg/mL in assay [2], 50 µg/mL (≈ 155 µM) in assay [4], over 100 µg/mL in assay [5] and 25 µg/mL (≈ 77.7 µM) in assay [7].

Regarding `CCOC(=O)c1cc(-c2ccc(C)cc2)[nH]c1NNC(=O)Cc1ccc(OC)cc1`, the minimal inhibitory concentration (MIC) in assay [1] was over 100 µg/mL; in assay [3], over 100 µg/mL; in assay [6], 100 µg/mL (≈ 245 µM); in assay [8], 100 µg/mL (≈ 245 µM). Also, the minimal fungicidal concentration (MFC) in assay [2], in assay [4], in assay [5] and in assay [7] was over 100 µg/mL throughout.

With `CCOC(=O)c1cc(-c2ccc(Cl)cc2)[nH]c1NNC(=O)Cc1ccc(OC)cc1`, the minimal inhibitory concentration (MIC) in assay [1], in assay [3], in assay [6] and in assay [8] was over 100 µg/mL in each case. Besides, the MFC in assay [2], in assay [4], in assay [5] and in assay [7] was over 100 µg/mL in each case.

`CCOC(=O)c1cc(-c2ccc(OC)cc2)[nH]c1NNC(C)=O`: the minimal inhibitory concentration (MIC) in assay [1] was 6.25 µg/mL (≈ 19.7 µM); in assay [3] it was 3.12 µg/mL (≈ 9.83 µM); in assay [6], 50 µg/mL (≈ 158 µM); in assay [8], 12.5 µg/mL (≈ 39.4 µM). Also, the MFC worked out at 3.12 µg/mL (≈ 9.83 µM) in assay [2], 25 µg/mL (≈ 78.8 µM) in assay [4], 12.5 µg/mL (≈ 39.4 µM) in assay [5] and 50 µg/mL (≈ 158 µM) in assay [7].

Regarding `CCOC(=O)c1cc(-c2ccc(Cl)cc2)[nH]c1NNC(=O)C(C)C`, the MIC in assay [1], in assay [3], in assay [6] and in assay [8] was over 100 µg/mL in each case. For the same compound, the minimal fungicidal concentration (MFC) in assay [2], in assay [4], in assay [5] and in assay [7] was over 100 µg/mL each time.

For orientation: MIC means the smallest concentration in the dilution series that meets the test's criterion for growth inhibition. The MFC is the smallest concentration meeting the test's criterion for killing the fungus. A high value points to weaker fungicidal potency.
